From PubChem
Most compounds without a hit are left out; they make up all but 5.4% or so of the library.
CSC inhib: cancer stem cell viability inhibitors, primary screen, luminescence. 1.1% of 300,000 active. AID 2717, 2010. cancer stem cell-like cells viability. inhibition, % at 7.5 µM; in the data active means inhibition above about 75%; inconclusive means no clear call, values can overlap the other calls; tested in HMLE shEcad cells
Mdm2 MdmX PPI: inhibitors of human Mdm2-MdmX association, primary screen, cell-based, luminescence, split luciferase, SaOS-2, uHTS. SaOS-2 split-luciferase Mdm2/MdmX complementation. inhibition, % at 8 µM. 3% of 330,000 active. Protein Mdm4 (Homo sapiens) + E3 ubiquitin-protein ligase Mdm2 (Homo sapiens), …. AID 485346, 2010;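 active means inhibition of at least 50% at 8 µM in the primary screen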
Target sequence (O15151 whole entry, looked up): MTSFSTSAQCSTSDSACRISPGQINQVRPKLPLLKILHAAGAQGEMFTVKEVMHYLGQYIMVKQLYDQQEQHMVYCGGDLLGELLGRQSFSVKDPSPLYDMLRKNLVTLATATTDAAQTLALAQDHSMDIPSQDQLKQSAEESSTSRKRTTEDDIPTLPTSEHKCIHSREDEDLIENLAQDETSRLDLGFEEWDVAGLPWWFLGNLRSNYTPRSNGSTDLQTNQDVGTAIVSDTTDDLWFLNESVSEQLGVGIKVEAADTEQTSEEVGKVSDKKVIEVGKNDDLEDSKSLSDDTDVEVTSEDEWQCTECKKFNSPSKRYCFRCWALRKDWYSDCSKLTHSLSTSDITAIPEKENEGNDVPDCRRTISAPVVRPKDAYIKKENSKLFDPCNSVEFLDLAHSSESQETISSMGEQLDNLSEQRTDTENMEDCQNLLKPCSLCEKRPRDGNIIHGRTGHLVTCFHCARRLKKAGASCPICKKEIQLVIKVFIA
Target sequence (Q00987 whole entry, looked up): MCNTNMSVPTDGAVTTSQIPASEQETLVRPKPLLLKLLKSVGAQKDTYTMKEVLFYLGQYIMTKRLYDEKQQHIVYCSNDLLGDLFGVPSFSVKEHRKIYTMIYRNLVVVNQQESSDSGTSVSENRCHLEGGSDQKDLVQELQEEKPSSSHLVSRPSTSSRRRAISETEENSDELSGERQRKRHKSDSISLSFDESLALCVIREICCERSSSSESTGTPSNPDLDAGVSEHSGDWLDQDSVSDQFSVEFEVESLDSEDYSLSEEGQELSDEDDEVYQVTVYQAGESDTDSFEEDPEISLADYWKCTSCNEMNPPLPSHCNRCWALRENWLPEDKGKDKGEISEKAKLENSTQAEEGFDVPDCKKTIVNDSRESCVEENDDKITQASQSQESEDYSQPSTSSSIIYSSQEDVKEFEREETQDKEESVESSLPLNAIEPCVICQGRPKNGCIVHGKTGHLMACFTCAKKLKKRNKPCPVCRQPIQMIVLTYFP
SKKanGAS inh: S. pyogenes SKKanGAS growth inhibitors in kanamycin, primary screen, streptokinase expression inhibitor project, SKKanGAS strain, BacTiter-Glo luminescence; 6 h; inhibition, % at 7.5 µM; 1.3% of 300,000 active;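 active means mean replicate score, as percent of positive control median, at least 50; inconclusive means mean below 50 but one replicate at or above 50; inactive means mean and every replicate below 50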;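 further: strain carries kanamycin resistance gene driven by streptokinase promoter and grows in 40 µg/ml kanamycin; loss of luminescence reflects streptokinase promoter inhibition or plain growth inhibition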
aSyn 5UTR inh: MLPCN primary screen, SNCA 5' untranslated region; alpha-synuclein 5'UTR reporter, inhibitor activity; inhibition, % (tested at 7.5 µM); 0.82% of 300,000 active; AID 1813, 2009; in the data active means inhibition above about 60%; inconclusive means no clear call, values can overlap the other calls;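 further: H4 neuroglioblastoma cells stably carrying SNCA 5'UTR luciferase fusion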
T cruzi inh: inhibitors of intracellular T. cruzi growth, primary screen, luminescence, NIH3T3 host cells; AID 1885, 2009; T. cruzi beta-gal in NIH3T3, 90 h; inhibition, % (concentration not given with the values); 1.4% of 300,000 active;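 active means mean inhibition across valid replicates above about 55%, limit read from the data; inconclusive means mean below that limit but half or more replicates reach it; inactive means mean below it, under half of replicates reach it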;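 further: signal also drops with host cell toxicity which is not excluded here; higher percent means less beta-gal luminescence so fewer parasites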
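Read-out: Parasite load inhibition, % | Test system: Mouse NIH/3T3 fibroblasts infected with β-gal-expressing T. cruzi Tulahuen C4 | Amount: 5,000 cells/well | Medium: DMEM, 2% fetal bovine serum | Signal: GalScreen β-gal luminescence, detergent lysis, 60 min | Timing: 3 h attach, ≥90 h co-culture | Also added: Tulahuen C4 trypomastigotes, 5000/well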
Mdm2-MdmX conf: Mdm2-MdmX complex disruptors, retested hits, confirmation, luminescence, single concentration | shares compounds with Mdm2 MdmX PPI | Mdm2-MdmX binding, luminescent assay | inhibition, % at 8 µM | 55% of 10,000 active | AID 489028, 2010; in the data active means inhibition above about 40%
Full FLuc ctr: full-length luciferase signal inhibition, confirmation, counter-screen for Mdm2/MdmX interaction inhibitor project, cell-based, single concentration, SaOS-2; SaOS-2 full-length luciferase counterscreen, luminescence; shares compounds with Mdm2 MdmX PPI; inhibition, % at 8 µM; 77% of 6,200 active;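 active means mean inhibition at 8 µM reaching about 37%, which flags the compound as non-specific, limit read from the data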;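 further: p53-null SaOS-2 cells with luciferase driven by a doxycycline-inducible promoter; compound on cells about two nights before reading with doxycycline added after day one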
Hits are given with their value; i = inactive; ? = inconclusive; nt = no result given.

SMILES	CSC inhib	Mdm2 MdmX PPI	SKKanGAS inh	aSyn 5UTR inh	T cruzi inh	Mdm2-MdmX conf	others
C=CCn1c(Sc2ncc([N+](=O)[O-])s2)n[nH]c1=O	106.0	66.4	i	i	i	87.5	Full FLuc ctr=56.2
S=C(Nc1ccc(Br)cc1Cl)N1CCCC1	i	i	i	i	i	nt
O=C(CCN1C(=O)/C(=C/c2ccccc2Cl)SC1=S)Nc1ccccn1	i	i	i	i	i	nt
C/C(N)=C(/C#N)C(=O)COC(=O)c1cc(C)n(-c2ccc(F)cc2)c1C	i	80	i	i	i	i
COCCn1c(C)cc(C(=O)CSc2nnc3ccccn23)c1C	i	54	i	i	i	62	Full FLuc ctr=113
Cc1ccc2c(c1)COc1c3ccc(C(=O)N4CCCCC4)cc3nn1-2	i	i	i	i	i	nt
Cn1c(=O)[nH]c(=O)c2c1nc(SCC(N)=O)n2Cc1cccc(Br)c1	i	63.5	i	i	i	i
CC1=C(C(=O)Nc2ccccc2C(F)(F)F)C(c2ccc(C)s2)NC(=S)N1 (stereo not given)	i	i	i	i	i	nt
COc1ccc2nc(NC(=O)C3CCN(S(=O)(=O)c4cccs4)CC3)sc2c1	i	52	i	i	i	i
CN(C)c1ccc(/C=C/c2ccc3ccccc3[n+]2C)cc1	nt	87.2	?	i	60.0	82.0	Full FLuc ctr=i
CCOC(=O)/C(C#N)=C\c1cc(C)n(-c2ccccc2)c1C	i	55.8	i	i	i	79.3	Full FLuc ctr=154.7
COc1ccccc1Nc1c2ccccc2nc2ccccc12	i	53	i	i	i	48	Full FLuc ctr=69
O=C(c1ccc(Cl)c(Cl)c1)N1CCC(=O)N(C(COCc2ccc(Cl)cc2)Cc2ccccc2)CC1 (stereo not given)	i	52.3	50.5	i	i	i
Cc1cccc(NC(=O)CN2NS(=O)(=O)c3ccccc3C2=O)c1	i	i	i	i	i	nt
Cc1nc(-c2cccc(NS(=O)(=O)c3ccc4ccccc4c3)c2)cs1	i	i	i	i	i	nt
O=C(CCN1C(=O)/C(=C/c2ccccc2Cl)SC1=S)NN1CCOCC1	i	i	i	i	i	nt
COc1ccc(N(C(=O)Cc2cccs2)C(C(=O)NC2CCCC2)c2ccncc2)cc1 (stereo not given)	i	i	i	i	i	nt
Cc1cc(N2O[C@]34C=C[C@]25C[C@@H](O)CC[C@]5(C)C3CC[C@]2(C)[C@@H]([C@H](C)/C=C/[C@H](C)C(C)C)CC[C@H]24)no1 (stereo not given in full)	nt	90.7	nt	nt	nt	i
CCCCCCCCCC(=O)N[C@@H]1c2cc(OC)c(OC)cc2C[C@H]1OCc1ccccc1	nt	89	nt	nt	nt	69	Full FLuc ctr=i
O=C(CN1CCN(S(=O)(=O)c2ccccc2)CC1)Nc1ccc([N+](=O)[O-])cc1	i	i	i	i	i	nt
C=CCc1cccc(/C=N/NC(=O)CNc2ccccc2)c1O	i	56	i	74	i	55	Full FLuc ctr=i
CCC(C)Sc1ccc(-c2nc3ccc(C)cn3c2NCc2ccccc2)cc1OC (stereo not given)	i	97	53	i	i	57	Full FLuc ctr=39
CCN(CC)CCN(Cc1cc2cc(C)ccc2[nH]c1=O)C(=O)Nc1ccccc1OC	i	i	i	i	i	nt
COc1ccc2nc(NC(=O)c3ccccc3C(=O)O)sc2c1	i	i	i	i	i	nt
Cc1ccc(NC(=O)CSc2nsc(SCC(=O)Nc3ccc(C)cc3C)c2C#N)c(C)c1	i	83	i	i	i	i
SMILES	CSC inhib	Mdm2 MdmX PPI	SKKanGAS inh	aSyn 5UTR inh	T cruzi inh	Mdm2-MdmX conf	others
Cc1cccc(/C=C2\Sc3ccc(C(=O)N4CCC(C(N)=O)CC4)cc3N(C)C2=O)c1	i	i	i	i	i	nt
O=C(NCCCc1ccccc1)c1cccc(Br)c1	i	i	i	i	i	nt
CCN1CCN(c2cc(-c3ccccc3)nc3cc(-c4cccc(F)c4)nn23)CC1	?	67.7	i	i	i	i
N#CC1=C(N)N2C(=C(C#N)C1c1cccc(Br)c1)Nc1ccccc12 (stereo not given)	i	100.4	i	?	i	44.0	Full FLuc ctr=40.2
COc1ccc2oc(/C=C/N(C)C)c(C(=O)c3ccc(Cl)cc3)c2c1	i	79	i	i	i	i
O=c1oc2cc(OCCO)ccc2c2c1CCCC2	i	i	i	i	i	nt
COc1cccc(/C=C2\SC(=S)N(CCC(=O)N3CCCCC3)C2=O)c1	i	86	i	i	i	53	Full FLuc ctr=71
C=CCc1cccc(/C=N/NC(=O)CNc2ccccc2OC)c1O	i	69	i	i	65	55	Full FLuc ctr=i
CC(C)(C)c1ccc(C(=O)O/N=C(\N)c2ccccn2)cc1	i	98.2	i	94.0	i	97.3	Full FLuc ctr=i
CCC(=O)Oc1ccc2c(C)cc(=O)oc2c1C	i	i	i	i	i	nt
CC(C)N(C(=O)[C@H]1C[C@H](CC(=O)NCC23CC4CC(CC(C4)C2)C3)C(=O)N2CCc3c([nH]c4cc(-c5ccco5)ccc34)[C@]12C)C(C)C	nt	69.8	nt	nt	nt	i
Cc1ccc(OCC(O)Cn2c(=N)n(Cc3ccccc3)c3ccccc32)cc1 (stereo not given)	i	67	i	i	?	52	Full FLuc ctr=49
Cc1ccc(OCc2nnnn2-c2ccccc2)cc1	i	i	i	i	i	nt
O=C(NNC(=O)C1CCC1)c1ccc(Br)cc1	i	i	i	i	i	nt
COCc1nc2oc3ccccc3c(=O)c2cc1C(=O)OC	i	i	i	i	i	nt
Cc1ccc(S(=O)(=O)NC(C)(C)CN2CCC(Cc3ccccc3)CC2)cc1	nt	i	i	i	i	nt
CCOc1cc(NC(=O)c2ccccn2)c(OCC)cc1NC(=O)c1ccccc1	?	i	i	i	i	nt
Cc1ccc(C(=O)N2C(CC(=O)Nc3ccc(Cl)cc3)C(=O)NC3CCCCC32)cc1 (stereo not given)	i	54	i	i	i	55	Full FLuc ctr=i
COc1ccc(C(=O)/C=C/C(=O)N(Cc2ccc3c(c2)OCO3)C(C(=O)NC2CCCCC2)c2ccncc2)c(O)c1 (stereo not given)	i	i	i	i	i	nt
CC(=O)C1=C(c2ccccc2)NC(=O)NC1c1ccccc1OCC(=O)NCc1ccccc1 (stereo not given)	i	i	i	nt	nt	nt
Clc1cccc(Cl)c1C[n+]1ccc2ccccc2c1	i	i	i	i	i	nt
CN1CCN(c2ccc(S(=O)(=O)N3CCCCC3)cc2NC(=O)/C=C/c2ccc(OC(F)F)cc2)CC1	i	i	i	i	i	nt
Cc1ccc(NC(=O)c2cc(-c3ccc4c(c3)OCO4)on2)cc1C	i	i	i	i	i	nt
CCN(C(=O)COC(=O)/C=C/c1cccc([N+](=O)[O-])c1)c1ccccc1	i	i	i	i	i	nt
CCCNC(=O)NC(=O)CSc1ccc2c(c1)OCCO2	i	i	nt	nt	nt	nt
